Test results: ChEMBL document CHEMBL3853318, “Structure-Based Optimization of Potent, Selective, and Orally Bioavailable CDK8 Inhibitors Discovered by High-Throughput Screening” (J Med Chem, 2016)
In brackets after ≈: the same amount, converted by molar mass. Activity calls are given as the source filed them. The rule behind the calls is not given here.

Legend:
[1] = Volume of distribution at steady state in NMRI mouse at 0.2 mg/kg, iv as bolus dose or 0.5 mg/kg, po via gavage measured over 6 hrs; type: ADME, organism-based; conditions: in vivo, read-out: Vdss
[2] = biological target: T1, Cyclin-dependent kinase 8 (Homo sapiens, UniProt P49336); test: Inhibition of CDK8 in human PA1 cells assessed as suppression of WNT3a ligand-induced WNT pathway by luciferase reporter gene assay; type: cell-based, PA-1
Target sequence in this assay (P49336 whole entry): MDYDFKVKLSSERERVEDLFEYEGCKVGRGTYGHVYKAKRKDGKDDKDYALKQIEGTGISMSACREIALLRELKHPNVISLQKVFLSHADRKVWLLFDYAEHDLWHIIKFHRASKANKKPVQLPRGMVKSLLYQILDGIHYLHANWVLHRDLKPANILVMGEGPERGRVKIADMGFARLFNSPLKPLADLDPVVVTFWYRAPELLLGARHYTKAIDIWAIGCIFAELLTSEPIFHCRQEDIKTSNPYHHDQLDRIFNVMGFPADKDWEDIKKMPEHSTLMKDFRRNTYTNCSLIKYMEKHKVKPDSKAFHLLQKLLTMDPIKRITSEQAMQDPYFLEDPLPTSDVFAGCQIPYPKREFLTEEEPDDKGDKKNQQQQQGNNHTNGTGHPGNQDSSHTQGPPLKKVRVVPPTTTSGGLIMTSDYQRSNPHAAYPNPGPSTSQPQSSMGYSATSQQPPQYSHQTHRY

CDK8/Cyclin C = CDK8/Cyclin C (Homo sapiens, UniProt P49336); test: Inhibition of Alexa647 tracer binding to full length recombinant human His-tagged CDK8/cyclin C expressed in Baculovirus expression system preincubated for 20 mins followed by tracer addition and incubated in dark for 60 mins by FRET-based Lanthascreen assay
[3] = Fraction unbound in Beagle dog plasma at 0.2 mg/kg, iv as bolus dose or 0.5 mg/kg, po via gavage measured over 48 hrs; type: ADME, organism-based, Canis lupus familiaris
[4] = biological target: T1, Cyclin-dependent kinase 8; test: Inhibition of CDK8 in human SW620 cells assessed as decrease in STAT1 phosphorylation at Ser727; type: cell-based, SW-620
Target sequence in this assay (P49336 whole entry): as above

[5] = Half life in Beagle dog at 0.2 mg/kg, iv as bolus dose or 0.5 mg/kg, po via gavage; type: ADME, organism-based, Canis lupus familiaris; conditions: in vivo
[6] = Half life in NMRI mouse at 0.2 mg/kg, iv as bolus dose or 0.5 mg/kg, po via gavage; type: ADME, organism-based; conditions: in vivo
[7] = Inhibition of CYP450 (unknown origin); type: ADME, Homo sapiens
[8] = Thermodynamic solubility of the compound in FaSSIF at pH 6.5; type: physicochemical; conditions: read-out: Therm_solubility
[9] = Antitumor activity against human SW620 cells xenografted in NCr athymic mouse assessed as tumor growth inhibition at 100 mg/kg, po qd administered for 16 days relative to control; type: functional, SW-620
Method in brief: (§1)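 Female NCr athymic mice bearing SW620 human colorectal carcinoma xenografts were dosed orally for 16 days. Growth inhibition was expressed as T/C ratio based on final tumor weights versus vehicle controls.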

Mus musculus [10] = test: In vivo inhibition of CDK8-mediated STAT1 phosphorylation at Ser727 in human SW620 cells xenografted in NCr athymic mouse at 50 mg/kg, po bid administered for 16 days measured 2 to 24 hrs post last dose by immunoassay; type: functional, organism-based; conditions: SW-620
Method in brief: (§2)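 SW620 xenografts in female NCr athymic mice were dosed orally for 16 days. Phospho-STAT1 Ser727 was measured by Luminex immunoassay, normalized to total STAT1 and expressed as % of vehicle controls at each time point (2 h to 24 h after dosing).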

Mus musculus [11] = test: Toxicity in NCr athymic mouse xenografted with human SW620 cells assessed as effect on body weight at 100 mg/kg, po qd administered for 16 days; type: organism-based, SW-620; conditions: in vivo, 384 h
Method in brief: (§3)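 Female NCr athymic mice bearing SW620 colorectal xenografts received oral treatment for 16 days. Body weights were recorded and expressed as % of day 0 values.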

[12] = Oral bioavailability in Wistar rat at 0.5 mg/kg via gavage measured over 6 hrs; type: ADME, organism-based; conditions: in vivo
[13] = Volume of distribution at steady state in Wistar rat at 0.2 mg/kg, iv as bolus dose or 0.5 mg/kg, po via gavage measured over 6 hrs; type: ADME, organism-based; conditions: in vivo, read-out: Vdss
[14] = Intrinsic clearance in mouse liver microsomes at 1 uM preincubated for 5 mins followed by NADPH addition measured after 5 to 30 mins by LC-MS/MS analysis; type: ADME; conditions: read-out: CLH
[15] = Plasma clearance in Wistar rat at 0.2 mg/kg, iv as bolus dose or 0.5 mg/kg, po via gavage measured over 6 hrs relative to hepatic blood flow; type: ADME, organism-based, Liver; conditions: in vivo
[16] = Antitumor activity against human SW620 cells xenografted in NCr athymic mouse assessed as tumor growth inhibition at 50 mg/kg, po bid administered for 16 days relative to control; type: functional, SW-620; method in brief: as §1
[17] = Half life in Wistar rat at 0.2 mg/kg, iv as bolus dose or 0.5 mg/kg, po via gavage; type: ADME, organism-based; conditions: in vivo
[18] = Plasma clearance in Beagle dog at 0.2 mg/kg, iv as bolus dose or 0.5 mg/kg, po via gavage measured over 48 hrs relative to hepatic blood flow; type: ADME, organism-based, Canis lupus familiaris, Liver; conditions: in vivo
[19] = Plasma clearance in Wistar rat at 0.2 mg/kg, iv as bolus dose or 0.5 mg/kg, po via gavage measured over 6 hrs; type: ADME, organism-based
[20] = Volume of distribution at steady state in Beagle dog at 0.2 mg/kg, iv as bolus dose or 0.5 mg/kg, po via gavage measured over 48 hrs; type: ADME, organism-based, Canis lupus familiaris; conditions: in vivo, read-out: Vdss
Mus musculus [21] = test: Toxicity in NCr athymic mouse xenografted with human SW620 cells assessed as drug tolerance at 100 mg/kg, po qd administered for 16 days; type: organism-based, SW-620; conditions: in vivo, 384 h; method in brief: as §3
[22] = Apparent permeability from apical to basolateral side in human Caco2 cells at 1 uM after 2 hrs by Transwell assay; type: ADME, cell-based; conditions: Caco-2
[23] = Thermodynamic solubility of the compound in PBS at pH 7.4; type: physicochemical; conditions: read-out: Therm_solubility
[24] = biological target: Glycogen synthase kinase-3 alpha (Homo sapiens) (UniProt P49840); test: Inhibition of GSK-3alpha (unknown origin) at 1 uM relative to control
[25] = Efflux ratio of permeability in human Caco2 cells at 1 uM after 2 hrs by Transwell assay; type: ADME, cell-based; conditions: Caco-2
Mus musculus [26] = test: Toxicity in NCr athymic mouse xenografted with human SW620 cells assessed as body weight loss at 50 mg/kg, po bid administered for 16 days; type: organism-based, SW-620; conditions: in vivo, 384 h; method in brief: as §3
[27] = biological target: T1, Cyclin-dependent kinase 8; test: Inhibition of CDK8 in human LS174T cells expressing beta-catenin mutant assessed as suppression of WNT pathway by luciferase reporter gene assay; type: cell-based
Target sequence in this assay (P49336 whole entry, looked up, stated change not applied): as the sequence (P49336 whole entry) above

[28] = Kinetic solubility of the compound; type: physicochemical; conditions: read-out: Kinetic_solubility
hERG (KCNH2) = hERG (KCNH2) (Homo sapiens, UniProt Q12809); test: Inhibition of human ERG at 10 uM relative to control
[29] = Intrinsic clearance in rat liver microsomes at 1 uM preincubated for 5 mins followed by NADPH addition measured after 5 to 30 mins by LC-MS/MS analysis; type: ADME; conditions: read-out: CLH
Mus musculus [30] = test: In vivo inhibition of CDK8-mediated STAT1 phosphorylation at Ser727 in human SW620 cells xenografted in NCr athymic mouse at 100 mg/kg, po qd administered for 16 days measured 2 to 24 hrs post last dose by immunoassay; type: functional, organism-based; conditions: SW-620; method in brief: as §2
[31] = Oral bioavailability in NMRI mouse at 0.5 mg/kg via gavage measured over 6 hrs measured over 6 hrs; type: ADME, organism-based; conditions: in vivo
[32] = Plasma clearance in NMRI mouse at 0.2 mg/kg, iv as bolus dose or 0.5 mg/kg, po via gavage measured over 6 hrs relative to hepatic blood flow; type: ADME, organism-based, Liver; conditions: in vivo
[33] = biological target: Sodium-dependent dopamine transporter (Homo sapiens, UniProt Q01959); test: Displacement of [3H]BTCP from human recombinant dopamine transporter expressed in CHO cells after 120 mins by scintillation counting method; type: cell-based
[34] = biological target: T1, Cyclin-dependent kinase 8; test: Inhibition of CDK8 in human 7dF3 cells preincubated for 2 hrs followed by beta-oestradiol addition measured after 24 hrs by luciferase reporter gene assay; type: cell-based
Target sequence in this assay (P49336 whole entry): as above

[35] = Plasma clearance in Beagle dog at 0.2 mg/kg, iv as bolus dose or 0.5 mg/kg, po via gavage measured over 48 hrs; type: ADME, organism-based, Canis lupus familiaris
[36] = Fraction unbound in NMRI mouse plasma at 0.2 mg/kg, iv as bolus dose or 0.5 mg/kg, po via gavage measured over 6 hrs; type: ADME, organism-based
[37] = Intrinsic clearance in human liver microsomes at 1 uM preincubated for 5 mins followed by NADPH addition measured after 5 to 30 mins by LC-MS/MS analysis; type: ADME; conditions: read-out: CLH
[38] = Oral bioavailability in Beagle dog at 0.5 mg/kg via gavage measured over 48 hrs; type: ADME, organism-based, Canis lupus familiaris; conditions: in vivo
[39] = Thermodynamic solubility of the compound in FeSSIF at pH 5; type: physicochemical; conditions: read-out: Therm_solubility
[40] = Fraction unbound in Wistar rat plasma at 0.2 mg/kg, iv as bolus dose or 0.5 mg/kg, po via gavage measured over 6 hrs; type: ADME, organism-based
[41] = biological target: T1, Cyclin-dependent kinase 8; test: Inhibition of CDK8 in human COLO205 cells expressing APC mutant assessed as suppression of WNT pathway by luciferase reporter gene assay; type: cell-based; conditions: colo 205
Target sequence in this assay (P49336 whole entry, looked up, stated change not applied): as the sequence (P49336 whole entry) above

[42] = Plasma clearance in NMRI mouse at 0.2 mg/kg, iv as bolus dose or 0.5 mg/kg, po via gavage measured over 6 hrs; type: ADME, organism-based
Mus musculus [43] = test: Toxicity in NCr athymic mouse xenografted with human SW620 cells assessed as drug tolerance at 50 mg/kg, po bid administered for 16 days; type: organism-based, SW-620; conditions: in vivo, 384 h; method in brief: as §3

hERG (KCNH2), sequence (Q12809 whole entry): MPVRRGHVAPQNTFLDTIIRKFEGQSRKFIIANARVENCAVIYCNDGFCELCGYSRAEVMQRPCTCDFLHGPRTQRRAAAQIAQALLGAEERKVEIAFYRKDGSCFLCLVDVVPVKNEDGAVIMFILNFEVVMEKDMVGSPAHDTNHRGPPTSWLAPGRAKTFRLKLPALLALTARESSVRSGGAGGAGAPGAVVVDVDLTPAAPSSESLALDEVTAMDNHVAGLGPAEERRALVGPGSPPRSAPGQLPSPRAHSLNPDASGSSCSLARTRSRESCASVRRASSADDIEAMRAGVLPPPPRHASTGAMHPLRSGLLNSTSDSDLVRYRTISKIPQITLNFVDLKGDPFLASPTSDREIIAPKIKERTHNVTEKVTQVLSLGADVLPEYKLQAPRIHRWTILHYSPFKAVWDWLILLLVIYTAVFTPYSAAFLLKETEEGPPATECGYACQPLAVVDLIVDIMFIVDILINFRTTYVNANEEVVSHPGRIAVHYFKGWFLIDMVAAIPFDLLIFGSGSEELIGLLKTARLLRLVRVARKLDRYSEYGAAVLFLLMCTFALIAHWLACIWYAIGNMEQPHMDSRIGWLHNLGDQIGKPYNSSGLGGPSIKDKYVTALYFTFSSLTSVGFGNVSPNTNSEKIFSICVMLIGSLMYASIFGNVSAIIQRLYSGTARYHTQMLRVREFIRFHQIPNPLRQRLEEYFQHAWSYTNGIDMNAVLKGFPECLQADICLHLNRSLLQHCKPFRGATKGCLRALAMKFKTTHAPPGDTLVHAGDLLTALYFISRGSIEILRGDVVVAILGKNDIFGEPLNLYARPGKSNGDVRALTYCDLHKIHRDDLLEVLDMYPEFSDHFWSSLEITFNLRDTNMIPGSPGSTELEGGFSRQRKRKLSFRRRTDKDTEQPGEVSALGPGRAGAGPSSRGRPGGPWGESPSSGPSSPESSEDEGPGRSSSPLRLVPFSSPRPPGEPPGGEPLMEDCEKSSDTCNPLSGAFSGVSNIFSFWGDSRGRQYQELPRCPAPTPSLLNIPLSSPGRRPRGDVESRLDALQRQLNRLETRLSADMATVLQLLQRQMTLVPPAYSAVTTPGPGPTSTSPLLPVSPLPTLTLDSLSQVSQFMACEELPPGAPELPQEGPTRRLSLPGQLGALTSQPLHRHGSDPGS
Sodium-dependent dopamine transporter, sequence (Q01959 whole entry): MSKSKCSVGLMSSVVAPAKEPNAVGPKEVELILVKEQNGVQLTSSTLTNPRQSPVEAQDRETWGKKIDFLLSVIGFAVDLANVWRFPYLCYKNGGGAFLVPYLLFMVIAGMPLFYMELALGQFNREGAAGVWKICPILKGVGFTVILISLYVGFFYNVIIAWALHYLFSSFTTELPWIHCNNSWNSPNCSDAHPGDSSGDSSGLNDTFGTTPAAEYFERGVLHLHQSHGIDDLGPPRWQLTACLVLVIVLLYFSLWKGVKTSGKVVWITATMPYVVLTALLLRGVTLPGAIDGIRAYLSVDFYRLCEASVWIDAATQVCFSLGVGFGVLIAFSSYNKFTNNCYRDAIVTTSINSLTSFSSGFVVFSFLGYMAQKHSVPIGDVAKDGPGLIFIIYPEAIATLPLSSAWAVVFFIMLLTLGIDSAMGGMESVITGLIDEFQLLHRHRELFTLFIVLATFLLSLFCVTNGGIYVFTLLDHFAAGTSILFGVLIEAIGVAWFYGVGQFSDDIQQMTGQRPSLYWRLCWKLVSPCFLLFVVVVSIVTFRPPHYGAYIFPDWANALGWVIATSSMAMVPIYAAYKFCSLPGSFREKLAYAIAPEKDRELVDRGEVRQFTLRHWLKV
Glycogen synthase kinase-3 alpha (Homo sapiens), sequence (P49840 2-483 limits assumed): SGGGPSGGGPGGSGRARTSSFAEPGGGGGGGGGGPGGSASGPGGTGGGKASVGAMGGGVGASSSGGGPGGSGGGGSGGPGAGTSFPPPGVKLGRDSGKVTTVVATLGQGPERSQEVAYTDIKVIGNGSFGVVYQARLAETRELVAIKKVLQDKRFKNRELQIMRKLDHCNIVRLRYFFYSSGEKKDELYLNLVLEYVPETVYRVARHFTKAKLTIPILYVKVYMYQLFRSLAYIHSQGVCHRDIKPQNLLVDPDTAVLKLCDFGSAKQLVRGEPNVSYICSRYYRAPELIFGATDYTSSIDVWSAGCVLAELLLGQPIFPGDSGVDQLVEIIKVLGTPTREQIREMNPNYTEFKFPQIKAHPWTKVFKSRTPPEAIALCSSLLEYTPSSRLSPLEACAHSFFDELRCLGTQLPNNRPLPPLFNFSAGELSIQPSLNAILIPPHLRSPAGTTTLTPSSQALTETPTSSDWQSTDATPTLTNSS
CDK8/Cyclin C, sequence (P49336 whole entry): as the sequence (P49336 whole entry) above
CDK8/Cyclin C, sequence (P24863 whole entry, further chain): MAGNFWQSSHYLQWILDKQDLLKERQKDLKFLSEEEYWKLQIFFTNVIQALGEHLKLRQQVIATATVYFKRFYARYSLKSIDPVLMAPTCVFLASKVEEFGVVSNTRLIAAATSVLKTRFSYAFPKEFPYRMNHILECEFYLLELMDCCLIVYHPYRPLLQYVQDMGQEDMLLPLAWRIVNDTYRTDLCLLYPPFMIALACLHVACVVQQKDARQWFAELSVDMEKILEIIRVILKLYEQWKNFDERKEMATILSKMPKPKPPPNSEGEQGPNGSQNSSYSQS

Vd [1]: 0.59 L/kg
IC50 [2]: 52 nM
IC50 (CDK8/Cyclin C): 2.6 nM
fraction unbound at 48 h [3]: 0.5
IC50 [4]: 8 nM
half-life [5]: 49.8 min
half-life [6]: 27 min
IC50 [7]: > 20000 nM
solubility thermodynamic [8]: 628 µg/mL (≈ 1840 µM)
bioavailability [12]: 66%
Vd [13]: 1.62 L/kg
microsomal CLint at 1 µM [14]: < 10 µL/min/mg
CL [15]: 34.6%
half-life [17]: 51.6 min
CL [18]: 53.8%
clearance [19]: 25 mL/min/kg
Vd [20]: 1.47 L/kg
Papp A→B at 2 h, 1 µM [22]: 44 ×10⁻⁶ cm/s
solubility thermodynamic [23]: 399 µg/mL (≈ 1170 µM)
inhibition [24]: > 50%
efflux ratio at 2 h, 1 µM [25]: 1.5
IC50 [27]: 32 nM
solubility kinetic [28]: > 200 µM
microsomal CLint at 1 µM [29]: < 10 µL/min/mg
bioavailability [31]: 25%
CL [32]: 22.5%
IC50 [33]: 8500 nM
IC50 [34]: 6.5 nM
clearance [35]: 22.5 mL/min/kg
fraction unbound at 6 h [36]: 0.13
microsomal CLint at 1 µM [37]: 45 µL/min/mg
bioavailability [38]: 39%
solubility thermodynamic [39]: 836 µg/mL (≈ 2450 µM)
fraction unbound at 6 h [40]: 0.19
IC50 [41]: 9 nM
clearance [42]: 22.8 mL/min/kg
Compound: Cc1n[nH]c2ncc(C(=O)N3CCC[C@H]3c3ccc(Cl)cc3)cc12
T/C [9]: 57%
inhibition (Mus musculus [10]): Active
Activity (Mus musculus [11]): Non-Toxic
T/C [16]: 49%
Activity (Mus musculus [21]): Non-Toxic
Activity (Mus musculus [26]): Non-Toxic
inhibition at 10 µM (hERG (KCNH2)): 18%
inhibition (Mus musculus [30]): Active
Activity (Mus musculus [43]): Non-Toxic
